From paper PMC4134498 (British Journal of Cancer, 2014)
Entries after “also recorded” stand apart in the source; their conditions may differ.

Experiments:
advanced solid tumours = experiment: Preliminary efficacy: best objective response, RECIST v1.0; format: in vivo, patients
Outline: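 Patients with advanced solid tumours took oral PARP inhibitor capsules bid, 50–400 mg, on days 1–7 (intermittent) or days 1–28 (continuous) of 28-day cycles, plus liposomal anthracycline 40 mg m−2 on day 1, for up to 6 combination cycles. Site investigators scored objective response by RECIST v1.0. Analyses ran by tumour type and gBRCA status, and for ovarian cancer by platinum sensitivity (progression-free interval ⩾6 months), retrospectively.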

[1] = test system: platinum-sensitive, relapsed, high-grade serous ovarian cancer; conditions: olaparib maintenance, ref Ledermann et al, 2012, cited from earlier work
[2] = continuous dosing, ref Mateo et al, 2013; cited from earlier work
[3] = Plasma pharmacokinetics of olaparib alone and with PLD; format: in vivo, patients; conditions: for AUC(0-t): olaparib AUC0–10 h, Day 1 alone; for AUC(0-t) / Cmax: mean±s.d.; for Cmax: olaparib Cmax, Day 2+PLD
[4] = ovarian cancer patients, all cohorts + PLD 40 mg m^−2, Total (n=26)
[5] = ovarian cancer patients, olaparib 50 mg bid 7 day + PLD 40 mg m^−2 (n=3)
[6] = ovarian cancer patients, olaparib 100 mg bid 7 day + PLD 40 mg m^−2 (n=2)
[7] = ovarian cancer patients, olaparib 100 mg bid 28 day + PLD 40 mg m^−2 (n=2)
[8] = ovarian cancer patients, olaparib 200 mg bid 7 day + PLD 40 mg m^−2 (n=2)
[9] = ovarian cancer patients, olaparib 200 mg bid 28 day + PLD 40 mg m^−2 (n=3)
[10] = ovarian cancer patients, olaparib 400 mg bid 7 day + PLD 40 mg m^−2 (n=8)
[11] = ovarian cancer patients, olaparib 400 mg bid 28 day + PLD 40 mg m^−2 (n=8)
[12] = overall population, all cohorts + PLD 40 mg m^−2, Total (n=42)
[13] = overall population, olaparib 50 mg bid 7 day + PLD 40 mg m^−2 (n=3)
[14] = overall population, olaparib 100 mg bid 7 day + PLD 40 mg m^−2 (n=3)
[15] = overall population, olaparib 100 mg bid 28 day + PLD 40 mg m^−2 (n=4)
[16] = overall population, olaparib 200 mg bid 7 day + PLD 40 mg m^−2 (n=3)
[17] = overall population, olaparib 200 mg bid 28 day + PLD 40 mg m^−2 (n=7)
[18] = overall population, olaparib 400 mg bid 7 day + PLD 40 mg m^−2 (n=12)
[19] = overall population, olaparib 400 mg bid 28 day + PLD 40 mg m^−2 (n=12)

Structure (SMILES): O=C(c1cc(Cc2n[nH]c(=O)c3ccccc23)ccc1F)N1CCN(C(=O)C2CC2)CC1 [olaparib]
- patients with antitumour activity (advanced solid tumours; continuous olaparib schedule + PLD): 7 out of 23
- patients with antitumour activity (advanced solid tumours; intermittent olaparib schedule + PLD): 7 out of 21
- ORR, platinum-resistant ovarian patients with a gBRCA mutation (advanced solid tumours; olaparib + PLD): 50%
- ORR, platinum-sensitive ovarian patients with a gBRCA mutation (advanced solid tumours; olaparib + PLD): 67%
- ORR, platinum-sensitive ovarian patients with wild type or unknown gBRCA mutation status (advanced solid tumours; olaparib + PLD): 100%
- objective responses, evaluable patients with breast cancer (advanced solid tumours; olaparib + PLD): 8%
- response rate, platinum-resistant ovarian patients (advanced solid tumours; olaparib + PLD): 25%
- response rate, platinum-sensitive ovarian patients (advanced solid tumours; olaparib + PLD): 71%
- ORR, ovarian cancer subgroup (advanced solid tumours; olaparib + PLD, 13 out of 26): 50%
- ORR, overall population (advanced solid tumours; olaparib + PLD, 14 out of 42): 33%
- Ovarian cancer patients with a complete or partial objective response (advanced solid tumours; olaparib + PLD, Platinum resistant, gBRCA Unknown): 0/6
- Ovarian cancer patients with a complete or partial objective response (advanced solid tumours; olaparib + PLD, Platinum resistant, gBRCAm): 3/6
- Ovarian cancer patients with a complete or partial objective response (advanced solid tumours; olaparib + PLD, Platinum sensitive, gBRCA Unknown): 1/1
- Ovarian cancer patients with a complete or partial objective response (advanced solid tumours; olaparib + PLD, Platinum sensitive, gBRCAm): 8/12
- Ovarian cancer patients with a complete or partial objective response (advanced solid tumours; olaparib + PLD, Platinum sensitive, gBRCAwt): 1/1
- response, gBRCA-mutated patients in the ovarian subgroup (advanced solid tumours; olaparib + PLD, eleven patients): 61%
- partial response (PR), evaluable patients (advanced solid tumours; olaparib + PLD, overall, 11 patients): 26%
- complete response (CR), evaluable patients (advanced solid tumours; olaparib + PLD, overall, three patients): 7%
- Best objective response: Complete response, patients (advanced solid tumours; [4]): 3 (12) n (%)
- Best objective response: Partial response, patients (advanced solid tumours; [4]): 10 (38) n (%)
- Best objective response: Progressive disease, patients (advanced solid tumours; [4]): 5 (19) n (%)
- Best objective response: Stable disease, patients (advanced solid tumours; [4]): 8 (31) n (%)
- Best objective response: Complete response, patients (advanced solid tumours; [5]): 1 n
- Best objective response: Partial response, patients (advanced solid tumours; [5]): 1 n
- Best objective response: Progressive disease, patients (advanced solid tumours; [5]): 0 n
- Best objective response: Stable disease, patients (advanced solid tumours; [5]): 1 n
- Best objective response: Complete response, patients (advanced solid tumours; [6]): 0 n
- Best objective response: Partial response, patients (advanced solid tumours; [6]): 1 n
- Best objective response: Progressive disease, patients (advanced solid tumours; [6]): 1 n
- Best objective response: Stable disease, patients (advanced solid tumours; [6]): 0 n
- Best objective response: Complete response, patients (advanced solid tumours; [7]): 0 n
- Best objective response: Partial response, patients (advanced solid tumours; [7]): 0 n
- Best objective response: Progressive disease, patients (advanced solid tumours; [7]): 1 n
- Best objective response: Stable disease, patients (advanced solid tumours; [7]): 0 n
- Best objective response: Complete response, patients (advanced solid tumours; [8]): 0 n
- Best objective response: Partial response, patients (advanced solid tumours; [8]): 1 n
- Best objective response: Progressive disease, patients (advanced solid tumours; [8]): 0 n
- Best objective response: Stable disease, patients (advanced solid tumours; [8]): 1 n
- Best objective response: Complete response, patients (advanced solid tumours; [9]): 0 n
- Best objective response: Partial response, patients (advanced solid tumours; [9]): 1 n
- Best objective response: Progressive disease, patients (advanced solid tumours; [9]): 0 n
- Best objective response: Stable disease, patients (advanced solid tumours; [9]): 1 n
- Best objective response: Complete response, patients (advanced solid tumours; [10]): 1 n
- Best objective response: Partial response, patients (advanced solid tumours; [10]): 2 n
- Best objective response: Progressive disease, patients (advanced solid tumours; [10]): 1 n
- Best objective response: Stable disease, patients (advanced solid tumours; [10]): 4 n
- Best objective response: Complete response, patients (advanced solid tumours; [11]): 1 n
- Best objective response: Partial response, patients (advanced solid tumours; [11]): 4 n
- Best objective response: Progressive disease, patients (advanced solid tumours; [11]): 2 n
- Best objective response: Stable disease, patients (advanced solid tumours; [11]): 1 n
- Best objective response: Complete response, patients (advanced solid tumours; [12]): 3 (7) n (%)
- Best objective response: Not evaluable/unknown, patients (advanced solid tumours; [12]): 2 (5) n (%)
- Best objective response: Partial response, patients (advanced solid tumours; [12]): 11 (26) n (%)
- Best objective response: Progressive disease, patients (advanced solid tumours; [12]): 13 (31) n (%)
- Best objective response: Stable disease, patients (advanced solid tumours; [12]): 13 (31) n (%)
- Best objective response: Complete response, patients (advanced solid tumours; [13]): 1 n
- Best objective response: Not evaluable/unknown, patients (advanced solid tumours; [13]): 0 n
- Best objective response: Partial response, patients (advanced solid tumours; [13]): 1 n
- Best objective response: Progressive disease, patients (advanced solid tumours; [13]): 0 n
- Best objective response: Stable disease, patients (advanced solid tumours; [13]): 1 n
- Best objective response: Complete response, patients (advanced solid tumours; [14]): 0 n
- Best objective response: Not evaluable/unknown, patients (advanced solid tumours; [14]): 0 n
- Best objective response: Partial response, patients (advanced solid tumours; [14]): 1 n
- Best objective response: Progressive disease, patients (advanced solid tumours; [14]): 1 n
- Best objective response: Stable disease, patients (advanced solid tumours; [14]): 1 n
- Best objective response: Complete response, patients (advanced solid tumours; [15]): 0 n
- Best objective response: Not evaluable/unknown, patients (advanced solid tumours; [15]): 0 n
- Best objective response: Partial response, patients (advanced solid tumours; [15]): 0 n
- Best objective response: Progressive disease, patients (advanced solid tumours; [15]): 2 n
- Best objective response: Stable disease, patients (advanced solid tumours; [15]): 1 n
- Best objective response: Complete response, patients (advanced solid tumours; [16]): 0 n
- Best objective response: Not evaluable/unknown, patients (advanced solid tumours; [16]): 0 n
- Best objective response: Partial response, patients (advanced solid tumours; [16]): 1 n
- Best objective response: Progressive disease, patients (advanced solid tumours; [16]): 1 n
- Best objective response: Stable disease, patients (advanced solid tumours; [16]): 1 n
- Best objective response: Complete response, patients (advanced solid tumours; [17]): 0 n
- Best objective response: Not evaluable/unknown, patients (advanced solid tumours; [17]): 1 n
- Best objective response: Partial response, patients (advanced solid tumours; [17]): 1 n
- Best objective response: Progressive disease, patients (advanced solid tumours; [17]): 2 n
- Best objective response: Stable disease, patients (advanced solid tumours; [17]): 2 n
- Best objective response: Complete response, patients (advanced solid tumours; [18]): 1 n
- Best objective response: Not evaluable/unknown, patients (advanced solid tumours; [18]): 1 n
- Best objective response: Partial response, patients (advanced solid tumours; [18]): 2 n
- Best objective response: Progressive disease, patients (advanced solid tumours; [18]): 3 n
- Best objective response: Stable disease, patients (advanced solid tumours; [18]): 5 n
- Best objective response: Complete response, patients (advanced solid tumours; [19]): 1 n
- Best objective response: Not evaluable/unknown, patients (advanced solid tumours; [19]): 0 n
- Best objective response: Partial response, patients (advanced solid tumours; [19]): 5 n
- Best objective response: Progressive disease, patients (advanced solid tumours; [19]): 4 n
- Best objective response: Stable disease, patients (advanced solid tumours; [19]): 2 n
- PFS hazard ratio vs placebo ([1]; 95% CI, 0.25–0.49, P<0.00001): 0.35
- median PFS [1]: 8.4 months
- recommended dose of the olaparib tablet formulation [2]: 300 mg bid
- Tmax ([3]; human, plasma, oral): 2.1 h
- AUC(0-t) ([3]; human, plasma, oral, 50 mg, olaparib 50 mg, n=3): 8700 ± 5800 ng·h/mL
- AUC(0-t) ([3]; human, plasma, oral, 400 mg, olaparib 400 mg bid, n=11): 25900 ± 9000 ng·h/mL
- Cmax ([3]; human, plasma, oral, olaparib 50 mg bid): 1400 ± 700 ng/mL
- Cmax ([3]; human, plasma, oral, olaparib 100 mg bid): 2200 ± 1000 ng/mL
- PK interference between olaparib and PLD ([3]; in vivo): No major pharmacokinetic interference; also recorded: minor
